S1P3 antag = S1P3 (human) receptor antagonism; Q99500; CHO S1P3 NFAT-BLA reporter, FRET fluorescence, antagonist mode; inhibition, % at 4.98 µM; 170,000 tested, 0.27% active;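 active = inhibition above the plate cutoff, the mean inhibition of test wells on that plate plus 3 SD, cut at about 28% in these data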;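 also: cells challenged with S1P at its EC80 of 0.8 µM; blue over green emission ratio from cleaved BLA substrate after 4 h stimulation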
S1P4 agonist = human S1P4 receptor agonism | 220,000 tested, 0.35% active | activation, % at 4.98 µM | O95977 | S1P4-expressing cell line, agonist reporter assay; in the data active = activation above about 11%
Mdm2 ligase inh = blocks human Mdm2 ubiquitin ligase activity. Q00987. cell-based MDM2 ubiquitination luciferase reporter, 2 h; 0 = plate control, 100 = twice control, blank-subtracted. signal enhancement, % at 5 µM. 210,000 tested, 0.11% active. AID 1230;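 active = signal enhancement of 30% or more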;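 also: luminescence tracks abundance of the self-degrading MDM2-luciferase fusion protein; higher signal means inhibition of MDM2 E3 ligase activity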
Target sequence (Q00987 whole entry, looked up, the tested form may be a part): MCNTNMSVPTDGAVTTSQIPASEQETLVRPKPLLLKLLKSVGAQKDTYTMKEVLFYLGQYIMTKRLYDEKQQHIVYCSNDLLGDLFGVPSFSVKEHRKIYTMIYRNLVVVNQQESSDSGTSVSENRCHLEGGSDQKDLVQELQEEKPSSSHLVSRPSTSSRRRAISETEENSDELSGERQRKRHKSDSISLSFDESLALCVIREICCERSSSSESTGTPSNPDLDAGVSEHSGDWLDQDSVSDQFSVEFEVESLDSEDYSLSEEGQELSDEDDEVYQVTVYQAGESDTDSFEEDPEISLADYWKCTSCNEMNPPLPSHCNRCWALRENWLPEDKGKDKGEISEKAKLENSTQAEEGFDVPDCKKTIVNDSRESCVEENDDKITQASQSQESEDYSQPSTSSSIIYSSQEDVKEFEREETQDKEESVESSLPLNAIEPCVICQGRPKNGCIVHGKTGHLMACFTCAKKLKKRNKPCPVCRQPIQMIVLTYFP
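Assay system: stable mammalian line carrying autodegrading MDM2–luciferase fusion reporter; Input: 2000 cells in each well; Compound dosing: single-point 5 µM; Schedule: 2 h compound exposure at 37 °C; Signal: SteadyLite luciferase luminescence after 15 min room-temperature reagent incubation; Evaluation: % luminescence enhancement versus blank-corrected plate control mean; Benchmarks: plate controls and plate blanks.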
S1P4 antagonist = blocks the human S1P4 receptor. O95977. S1P4-expressing cells, antagonist mode, reporter read-out. inhibition, % at 4.98 µM. 220,000 tested, 0.26% active; in the data active = inhibition above about 29%
Biofilm kill mix = mixtures killing C. albicans biofilm; C. albicans biofilm persisters + clotrimazole, fluorescence viability; primary screen in compound mixtures of four per well; inhibition, % at 7.6 µM; 120,000 tested, 0.02% active; AID 1242;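 active = inhibition above 30.3% in the primary screen of four-compound pools, then above 30% when the compound was retested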;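 also: compounds exposed to preformed 24 h biofilms for 48 h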
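Test system: C. albicans CAF4-2 wild-type biofilms; buffer or medium: RPMI/MOPS medium, pH 7.0; schedule: 24 h biofilm formation, then 48 h compound exposure, 37 °C; detection: Alamar Blue fluorescence; measure: percent inhibition of biofilm viability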
S1P4 antag cf = confirmation of human S1P4 receptor antagonists; shares compounds with S1P4 antagonist; S1P4-expressing cell line, antagonist mode, reporter read-out; inhibition, % at 4.98 µM; 520 tested, 71% active; AID 1524; in the data active = inhibition above about 30%
S1P1 antag = blocks human S1P1, counter-screen for S1P4 antagonists; shares compounds with S1P4 antagonist; cell-based S1P1 antagonist counterscreen, inhibition; inhibition, % at 4.98 µM; 520 tested, 37% active; in the data active = inhibition above about 40%;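 also: receptor stimulated with S1P near its EC80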
Large screens that a line does not name were inactive (follow-up assays come after a bar, where shown). Compounds with a hit are over-represented: about 0.9% of the library has one in this group of screens.

Cc1cc(Br)c2c(c1)/C(=C/C(=O)c1cccs1)C(=O)N2	S1P4 antagonist 35 | S1P4 antag cf 68 | S1P1 antag 43
Cn1nc(-c2ccc(Cl)cc2)nc2c(=O)n(C)c(=O)nc1-2	S1P4 antagonist 90 (no result: S1P3 antag, Biofilm kill mix) | S1P4 antag cf 110 | S1P1 antag 88
Cc1c(C=O)c(C=O)c(C)n1Cc1ccccc1	S1P4 antagonist 35 (no result: S1P3 antag, Biofilm kill mix) | S1P4 antag cf 42 | S1P1 antag inactive
CC(NC(=O)c1cccc(Cn2cc([N+](=O)[O-])cn2)c1)c1ccc(C(C)(C)C)cc1 (centres undefined)	S1P4 antagonist 76 (no result: S1P3 antag, Biofilm kill mix) | S1P4 antag cf inactive | S1P1 antag inactive
O=C(Nc1cccc(S(=O)(=O)N2CCCCC2)c1)c1ccc([N+](=O)[O-])o1	S1P4 antagonist 54 | S1P4 antag cf 95 | S1P1 antag inactive
COCCCNC(=O)CN1C(=O)c2ccccc2C1=O	none (no result: Biofilm kill mix)
Cc1ccc(C)n1-c1ccc(C(=O)N2CCC(C(N)=O)CC2)cc1	S1P4 antagonist 44 | S1P4 antag cf inactive | S1P1 antag inactive
CC1=C(C)/C(=N\OS(=O)(=O)c2ccccc2)C=CC1=O	S1P4 antagonist 42 (no result: S1P3 antag, Biofilm kill mix) | S1P4 antag cf 69 | S1P1 antag inactive
Cc1ccc2cc(/C=C/C(=O)c3ccco3)c(Cl)nc2c1	S1P4 antagonist 37 | S1P4 antag cf 68 | S1P1 antag inactive
CC1Cc2ccccc2N1C1=CC(=O)CCC1 (centres undefined)	none
CCOC(=O)C1CCN(c2ncnc3c2[nH]c2cccc(OC)c23)CC1	S1P4 antagonist 56 (no result: Biofilm kill mix) | S1P4 antag cf inactive | S1P1 antag inactive
COc1ccc(/C=N/Nc2nn3cnnc3c3ccccc23)cc1	S1P4 antagonist 30 | S1P4 antag cf inactive | S1P1 antag inactive
CC(=O)Nc1cccc(C(=O)/C=C/c2ccc(C)cc2)c1	S1P4 antagonist 45 | S1P4 antag cf 55 | S1P1 antag inactive
CCN(CC)c1ccc2cc(NC(=O)CCC(=O)O)c(=O)oc2c1	S1P4 antagonist 32 (no result: Biofilm kill mix) | S1P4 antag cf 59 | S1P1 antag 45
CCc1cccc(C)c1NC(=S)N(CCN(C)C)C(C)c1ccco1 (centres undefined)	none (no result: Mdm2 ligase inh)
CC(C)C[C@H](N)c1nnc(S(=O)(=O)Cc2cccc(F)c2)o1	none (no result: Biofilm kill mix)
COC(=O)c1cc(=O)n(-c2ccc(F)cc2)c(=Nc2ccc(F)cc2)s1	S1P4 antagonist 29 (no result: Mdm2 ligase inh) | S1P4 antag cf 100 | S1P1 antag 76
Cc1ccc(-c2nsc(SCC(=O)NCc3ccc4c(c3)OCO4)n2)cc1	none
Cc1ccccc1N1CC(=O)N(c2ccccc2C)CC1=O	none (no result: S1P3 antag, Biofilm kill mix)
O=[N+]([O-])c1ccc(-n2nnnc2-c2ccccc2)cc1	none
O=C1CCCN1CCCNc1ncnc2sccc12	none
O=C(NCC1CCCO1)C(=O)c1c[nH]c2ccccc12 (centres undefined)	none
CC(CCc1ccccc1)NC(=O)COC(=O)C1CCC(C(C)(C)C)CC1 (centres undefined)	none
O=C1/C(=C/c2ccncc2)CCC/C1=C\c1ccncc1	S1P4 antagonist 83 | S1P4 antag cf 99 | S1P1 antag inactive
CCCCNC(=O)Nc1cc(C(=O)OC)ccc1Cl	none (no result: S1P3 antag, Biofilm kill mix)
COc1ccc(/C=C/C(=O)c2c(O)c(OC)c3occc3c2OC)cc1	S1P4 antagonist 34 | S1P4 antag cf 52 | S1P1 antag inactive
O=C(COC(=O)c1ccc(S(=O)(=O)NCc2ccco2)cc1)Nc1ccc(Cl)cn1	none
Cc1ccc(COc2ccsc2C(=O)NN)cc1	none
O=C(Nc1ccc(F)cc1F)Nc1ccccc1C(=O)NCCN1CCNC1=O	S1P4 antagonist 31 | S1P4 antag cf inactive | S1P1 antag inactive
Cc1ccc(OCC(=O)N2CCCC(CCC(=O)N(C)CCc3ccccn3)C2)cc1 (centres undefined)	none
O=C(NNS(=O)(=O)c1ccc(C(=O)NC2CCCC2)cc1)c1ccncc1	none
Cc1c(O)ccc(NC(=O)/C=C/c2ccccc2)c1C	S1P4 antagonist 57 | S1P4 antag cf 61 | S1P1 antag inactive
Cc1nn(CC(=O)NCc2cccc3ccccc23)c(=O)c2ccccc12	none (no result: S1P3 antag, Biofilm kill mix)
CCOc1ccc(-c2nc(-c3ccccc3)no2)cc1OCC	S1P4 antagonist 78 (no result: Biofilm kill mix) | S1P4 antag cf inactive | S1P1 antag inactive
COc1ccc(/C=C/C(=O)Nc2cc(C)on2)cc1	none
Cc1ccc(C(=O)NC(C#N)=C(Cl)Cl)cc1	S1P4 antagonist 60 | S1P4 antag cf 110 | S1P1 antag inactive
O=C(Nc1nnc(-c2cccs2)o1)C1CC1	S1P4 antagonist 31 | S1P4 antag cf inactive | S1P1 antag inactive
COc1ccc(CCC(=O)Nc2c(C)n(C)n(-c3ccccc3)c2=O)cc1	none
CCOC(=O)C(=Cc1ccc(Br)cc1)C(=O)OCC	S1P4 antagonist 90 | S1P4 antag cf 115 | S1P1 antag inactive
Cc1ccc(Nc2cc(C)nn2-c2nc(C)cc(=O)[nH]2)cc1	S1P4 antagonist 92 (no result: Biofilm kill mix) | S1P4 antag cf 114 | S1P1 antag 95
O=[N+]([O-])c1ccc(Sc2cccc[n+]2[O-])c2nonc12	S1P4 antagonist 91 | S1P4 antag cf 114 | S1P1 antag inactive
O=C1C(Nc2ccc(O)cc2)=C/C(=N/S(=O)(=O)c2cccs2)c2ccccc21	S1P4 antagonist 86 | S1P4 antag cf 109 | S1P1 antag 94
COc1ccc(-n2c(SCC(=O)Nc3cc(C)on3)nc3c(c2=O)SCC3)cc1	none (no result: Biofilm kill mix)
COc1ccc(OC)c(C2=NOC(C(=O)N3CCCc4ccccc43)C2)c1 (centres undefined)	none (no result: S1P3 antag, Biofilm kill mix)
Clc1cc(Cl)cc(CN2CCSCC2)c1	none
Cc1cccc2c1NC(=O)/C2=C\C(=O)c1cccs1	none (no result: S1P3 antag, Biofilm kill mix)
O=C(CCl)Nc1cc(SCC(O)CO)cc([N+](=O)[O-])c1 (centres undefined)	S1P4 antagonist 39 | S1P4 antag cf 112 | S1P1 antag 102
S=c1sc2c(Cl)ncnc2n1-c1ccccc1	S1P4 antagonist 32 | S1P4 antag cf 121 | S1P1 antag 86
Cc1c(Cl)c([N+](=O)[O-])nn1Cc1ccc(C(=O)Nc2ccc(Cl)cn2)o1	none
CN=c1scc(C)n1/N=C/c1cc(Br)c(O)c(OC)c1	none
C=CCOc1ccc(C2CC(C)=NN2c2ccccc2)cc1 (centres undefined)	none
COc1cccc(-n2nc(C#N)c(Cl)cc2=O)c1	S1P4 antagonist 94 | S1P4 antag cf 104 | S1P1 antag inactive
Cn1nnnc1N=N/C(=N/Nc1ccccc1)c1ccccc1	none
COc1ccc(CN(CC2CCC(C(=O)O)CC2)C(=S)Nc2ccccc2C)cc1 (centres undefined)	none
CCc1ccc(C(=O)COC(=O)CNC(=O)COc2ccccc2)cc1	none
CC(C)(C)OC(=O)N[C@@H](Cc1ccccc1)c1nnc(S(=O)(=O)Cc2cccc(F)c2)o1	S1P4 antagonist 78 (no result: Biofilm kill mix) | S1P4 antag cf 94 | S1P1 antag inactive
NC(=S)NC1CC2C=CC1C2 (centres undefined)	none
COC(=O)CCS(=O)(=O)c1nc(-c2ccccc2)cc(C(F)(F)F)n1	S1P4 antagonist 60 (no result: S1P3 antag, Biofilm kill mix) | S1P4 antag cf 113 | S1P1 antag inactive
Cc1ccc(-n2nnnc2C(Cl)c2nnnn2-c2ccc(C)cc2)cc1	S1P4 antagonist 47 | S1P4 antag cf 74 | S1P1 antag inactive

Bioassay records from PubChem BioAssay.
